A selection: hits, their analogues and other compounds. The true share with any hit is near 2.3%.
TRPC4 inh: TRPC4 (mouse) channel inhibition; HEK293 TRPC4beta/mu-opioid, DAMGO-evoked Fluo4 calcium flux; stronger effect = lower value; actives 0.39% (n = 300,000); AID 2247; B-score at 10 µM;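 active means B-score over 3 SD under the library average, no early fluorescence shift, positive overall ratio signal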
Target sequence (Q9QUQ5 whole entry, looked up): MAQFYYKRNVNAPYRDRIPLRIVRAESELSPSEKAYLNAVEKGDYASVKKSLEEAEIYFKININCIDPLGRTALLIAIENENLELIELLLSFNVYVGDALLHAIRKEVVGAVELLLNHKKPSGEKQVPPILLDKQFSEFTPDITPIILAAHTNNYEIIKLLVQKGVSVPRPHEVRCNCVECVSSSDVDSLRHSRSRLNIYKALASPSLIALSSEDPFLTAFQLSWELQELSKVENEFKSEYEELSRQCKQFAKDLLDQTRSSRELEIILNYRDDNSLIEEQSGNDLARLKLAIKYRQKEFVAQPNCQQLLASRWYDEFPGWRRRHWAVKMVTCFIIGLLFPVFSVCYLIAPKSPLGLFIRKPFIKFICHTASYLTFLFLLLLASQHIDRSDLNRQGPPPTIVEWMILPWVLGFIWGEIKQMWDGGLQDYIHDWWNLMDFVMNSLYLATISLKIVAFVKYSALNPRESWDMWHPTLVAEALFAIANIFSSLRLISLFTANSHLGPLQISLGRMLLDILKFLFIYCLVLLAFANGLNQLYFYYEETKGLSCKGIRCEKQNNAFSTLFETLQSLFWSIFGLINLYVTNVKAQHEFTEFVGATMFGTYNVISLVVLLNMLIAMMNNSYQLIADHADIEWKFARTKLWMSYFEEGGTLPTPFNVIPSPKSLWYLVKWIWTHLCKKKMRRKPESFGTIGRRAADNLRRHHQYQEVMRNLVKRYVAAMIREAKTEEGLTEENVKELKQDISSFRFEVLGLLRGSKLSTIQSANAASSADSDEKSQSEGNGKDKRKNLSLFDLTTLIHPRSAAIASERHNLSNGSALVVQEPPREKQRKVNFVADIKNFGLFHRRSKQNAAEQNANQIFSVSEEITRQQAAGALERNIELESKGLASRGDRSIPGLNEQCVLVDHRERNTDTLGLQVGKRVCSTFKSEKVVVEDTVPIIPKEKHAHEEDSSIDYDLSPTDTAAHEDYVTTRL
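Test system – stable TRPC4beta/mu-opioid receptor HEK293 cells · Probe or stimulus – DAMGO, a submaximal dose followed by a maximal one · Dosing – one concentration per compound · Signal – Fluo4 calcium fluorescence by kinetic imaging, 5 s 1 Hz baseline · Evaluation – per-well B score of integrated baseline-normalized Fluo4 ratio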
TRPC4 act: TRPC4 (mouse) channel activation | Q9QUQ5 | actives 0.49% (n = 310,000) | HEK293 TRPC4beta/mu-opioid, Fluo4 calcium fluorescence; stronger effect = higher value | AID 2237 | B-score at 10 µM;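 active means B-score above 5 SD of library B-scores, and initial fluorescence ratio not above library mean plus 5 SD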;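 further: positive B-score marks a calcium rise read as TRPC4 activation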
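Assay system: HEK293 cells stably co-expressing mouse TRPC4beta and mu-opioid receptor / Timing: Fluo4 dye loading 45 min at room temperature, 110 s recording / Signal: Fluo4 calcium-sensitive dye fluorescence, kinetic, 1 Hz baseline / Read-out: integrated baseline-normalised fluorescence ratio, converted to per-well B score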
TRPC6 inh: inhibitors of mouse TRPC6 channel | actives 1.1% (n = 310,000) | B-score at 10 µM | AID 2553 | HEK293-TRPC6, membrane potential dye, ACh-evoked depolarization; stronger effect = lower value | Q61143;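 active means B-score under library mean minus 3 SD, initial fluorescence not abnormally high, positive integrated signal ratio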;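 further: B-score derived from integrated fluorescence ratio over the kinetic read; more negative B-score means stronger inhibition of depolarization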
TRPC6 act: mouse TRPC6 channel activation. Q61143. HEK293-TRPC6 membrane potential dye fluorescence; stronger effect = higher value. AID 2550. actives 0.13% (n = 310,000). B-score at 10 µM;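 active means B-score of the integrated fluorescence ratio above library mean plus 3 SD, and starting fluorescence ratio within library mean plus 5 SD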;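 further: higher score means more depolarization so channel activation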
TRPC4 potent: allosteric potentiators of mouse TRPC4 channel; Q9QUQ5; HEK293 TRPC4beta/mu-opioid, DAMGO EC20, Fluo-4 Ca2+ flux; stronger effect = higher value; B-score at 10 µM; actives 0.42% (n = 310,000); AID 2227;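 active means B-score of calcium response area above 5 SD of library B-scores, with initial fluorescence ratio within 5 SD of library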
A number is an active result; n = inactive.

SMILES	TRPC4 inh	TRPC4 act	TRPC6 inh	TRPC6 act	TRPC4 potent
CN(CC(=O)Nc1ccc(Cl)c(Cl)c1)Cc1nnc(-c2ccc(F)cc2)o1	n	n	n	n	n
Cc1nc2ccccc2c2oc(C(=O)NCCCN3CC(C)CC(C)C3)cc12 (centres undefined)	n	83	n	n	n
CN(C)CCCN(C(=O)c1ccc(S(=O)(=O)N2CCc3ccccc3C2)cc1)c1nc2ccc(F)cc2s1	n	111	n	n	n
NC1=NC[C@H](Cc2ccc(O)cc2)N1CC1CCCCC1	n	76	n	n	n
O=C(C1=C[C@H](c2ccc(C(F)(F)F)cc2)C[C@H](OCCCCO)O1)N1CCOCC1	n	133	n	n	n
O=C(O)CCC(=O)Nc1ccc2c(c1)Cc1cc(NC(=O)CCC(=O)O)ccc1-2	n	n	n	n	n
O=C(Cc1cccc2ccccc12)Nc1ccc(O)cc1C(=O)O	n	n	n	n	n
COc1cc(NS(=O)(=O)c2ccc(Nc3nc(-c4ccccc4)cs3)cc2)nc(OC)n1	n	n	n	n	n
Cc1ccc(-n2cc(CNC(C)c3cnn(C)c3C)c(-c3ccc(F)cc3)n2)cc1 (centres undefined)	n	184	n	n	n
O=[N+]([O-])c1ccc(C(O)C[n+]2ccccc2)cc1 (centres undefined)	n	n	n	n	n
Cn1cnc2cc(NCc3ccc(Cl)cc3)ccc21	n	n	n	n	n
COCCn1nnnc1C(c1cccs1)N1CCN2CCCC2C1 (centres undefined)	n	n	n	n	n
O=C(NC1CCCCC1)NC1C2CC3CC(C2)CC1C3 (centres undefined)	n	n	n	n	n
COc1ccc(-c2ccc(CNCc3ccccn3)o2)cc1Cl	-8	n	n	n	n
CCCCCN(C(=O)CCC(=O)OCC(=O)N1CCC(C)CC1)c1c(N)n(CCCC)c(=O)[nH]c1=O	n	n	n	n	n
Cn1c2c(c(=O)n1-c1ccccc1)CSCC2	n	n	n	n	n
COCCn1c(SCc2cccc([N+](=O)[O-])c2)nc2ccccc2c1=O	-6	n	n	n	n
CCOC(=O)C1(Cc2ccccc2)CCN(CC2CC=CCC2)CC1 (centres undefined)	-6	n	n	n	n
COCCn1c(=O)[nH]c2cc(C(=O)NCCc3ccc(S(N)(=O)=O)cc3)ccc2c1=O	n	n	n	n	n
O=C(CCc1nc2ccccc2c(=O)[nH]1)N1CCN(C/C=C/c2ccccc2)CC1	n	n	n	n	n
Cc1ccc(S(=O)(=O)Nc2nc3ccc(S(C)(=O)=O)cc3s2)cc1	n	n	n	n	n
Brc1ccccc1CN1CCN(Cc2c[nH]c3ccccc23)CC1	-6	n	n	n	n
Cc1sc2nc(CSC(C)C(=O)N3CCOCC3)[nH]c(=O)c2c1C (centres undefined)	n	n	n	n	n
COc1ccc(-c2cc(C(=O)NCC(c3ccccc3)N(C)C)c3ccccc3n2)cc1OC (centres undefined)	n	90	n	n	n
COc1cc(C2NC(=S)NC(C)=C2C(=O)Nc2cc(C)cc(C)c2)ccc1O (centres undefined)	n	n	n	n	10
SMILES	TRPC4 inh	TRPC4 act	TRPC6 inh	TRPC6 act	TRPC4 potent
C[C@@H]1CCC[C@]2(O[C@@H](CCO)C[C@@H](O)[C@@H]2O)O1	n	n	n	n	n
CN1CCN(NC(=O)c2ccc(Cl)c([N+](=O)[O-])c2)CC1	n	44	n	n	n
CN1CCN(Cc2nc3ccccc3n2C)CC1CCO (centres undefined)	n	n	n	n	19
C=CCc1c(OC)ccc2c1c(S(=O)(=O)c1ccc(C)cc1)cn2COC	n	n	n	n	n
O=C(NCCc1ccccn1)c1ccc(OC2CCN(CCc3ccccc3)CC2)cc1	n	66	n	n	n
COc1ccc2cc3cc(C(=O)NCCN4CCN(Cc5ccccc5)CC4)oc3nc2c1	-6	n	n	n	n
CC12CCC(c3c(C(=O)N4CCOCC4)nn(-c4ccccc4)c31)C2(C)C (centres undefined)	n	n	n	n	10
Cc1ccc(NC(=O)COC(=O)C2CC2(Cl)Cl)cc1C (centres undefined)	n	n	n	n	n
Oc1ccc(CN2CCCCC2)nc1-c1ccccc1	-6	n	n	n	n

Source: PubChem BioAssay (Johns Hopkins Ion Channel Center)
